ChEMBL document CHEMBL1921766, “Orally active zwitterionic factor Xa inhibitors with long duration of action” (Bioorg Med Chem Lett, 2011)
≈ marks a conversion by molar mass, not a printed value.

Test: Solubility of the compound in Japanese pharmacopoeia first fluid at pH 1.2 at 10 mM after 12 hrs
Assay type: physicochemical
Conditions: not given
Procedure, shortened: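 Solubility measured in Japanese Pharmacopoeia First Fluid, pH 1.2.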

Structure (SMILES) | solubility at 12 h, 10000 µM
CN1CCc2nc(C(=O)Nc3c(CNC(=O)c4ccc(Cl)s4)cccc3C(=O)O)sc2C1 | 710 µg/mL (≈ 1450 µM)
CN1CCc2nc(C(=O)Nc3ccc(C(=O)O)cc3CNC(=O)c3ccc(Cl)s3)sc2C1 | 72 µg/mL (≈ 147 µM)
CN1CCc2nc(C(=O)Nc3c(CNC(=O)c4ccc(Cl)s4)cccc3C(N)=O)sc2C1 | 740 µg/mL (≈ 1510 µM)
CN1CCc2nc(C(=O)Nc3cc(C(N)=O)ccc3CNC(=O)c3ccc(Cl)s3)sc2C1 | 30 µg/mL (≈ 61.2 µM)
CNC(=O)c1cccc(CNC(=O)c2ccc(Cl)s2)c1NC(=O)c1nc2c(s1)CN(C)CC2 | 830 µg/mL (≈ 1650 µM)
CNC(=O)c1ccc(CNC(=O)c2ccc(Cl)s2)c(NC(=O)c2nc3c(s2)CN(C)CC3)c1 | 140 µg/mL (≈ 278 µM)
CN1CCc2nc(C(=O)Nc3c(CNC(=O)c4ccc(Cl)s4)cccc3C(=O)N(C)C)sc2C1 | 900 µg/mL (≈ 1740 µM)
CN1CCc2nc(C(=O)Nc3cc(C(=O)N(C)C)ccc3CNC(=O)c3ccc(Cl)s3)sc2C1 | > 900 µg/mL
COC(=O)c1ccc(CNC(=O)c2ccc(Cl)s2)c(NC(=O)c2nc3c(s2)CN(C)CC3)c1 | 890 µg/mL (≈ 1760 µM)
CN1CCc2nc(C(=O)Nc3cc(C(=O)NS(C)(=O)=O)ccc3CNC(=O)c3ccc(Cl)s3)sc2C1 | 990 µg/mL (≈ 1740 µM)
CN1CCc2nc(C(=O)Nc3cc(-c4nnn[nH]4)ccc3CNC(=O)c3ccc(Cl)s3)sc2C1 | 320 µg/mL (≈ 621 µM)
CC(C)N1CCc2nc(C(=O)Nc3c(CNC(=O)c4ccc(Cl)s4)cccc3C(=O)O)sc2C1 | 1000 µg/mL (≈ 1930 µM)
O=C(NCc1cccc(C(=O)O)c1NC(=O)c1nc2c(s1)COCC2)c1ccc(Cl)s1 | 2 µg/mL (≈ 4.18 µM)
O=C(O)c1ccc(CNC(=O)c2ccc(Cl)s2)c(NC(=O)c2nc3c(s2)COCC3)c1 | 2 µg/mL (≈ 4.18 µM)
CCN1CCc2nc(C(=O)Nc3cc(C(=O)O)ccc3CNC(=O)c3ccc(Cl)s3)sc2C1 | 230 µg/mL (≈ 455 µM)

More lines, now with the values ahead:

solubility at 12 h, 10000 µM | Structure (SMILES)
65 µg/mL (≈ 114 µM) | CC(C)N1CCc2nc(C(=O)Nc3cc(C(=O)O)ccc3CCC(=O)Nc3ccc(Br)cc3)sc2C1
55 µg/mL (≈ 112 µM) | CN1CCc2nc(C(=O)Nc3cc(C(=O)O)ccc3CNC(=O)c3ccc(Cl)s3)sc2C1
49 µg/mL (≈ 94.4 µM) | CC(C)N1CCc2nc(C(=O)Nc3cc(C(=O)O)ccc3CNC(=O)c3ccc(Cl)s3)sc2C1
610 µg/mL (≈ 1110 µM) | COCC(C)N1CCc2nc(C(=O)Nc3cc(C(=O)O)ccc3CNC(=O)c3ccc(Cl)s3)sc2C1 (configuration not stated)
160 µg/mL (≈ 298 µM) | CC(CF)N1CCc2nc(C(=O)Nc3cc(C(=O)O)ccc3CNC(=O)c3ccc(Cl)s3)sc2C1 (configuration not stated)
120 µg/mL (≈ 216 µM) | O=C(O)c1ccc(CNC(=O)c2ccc(Cl)s2)c(NC(=O)c2nc3c(s2)CN(C(CF)CF)CC3)c1

Test: Solubility of the compound in Japanese pharmacopoeia second fluid at pH 6.8 at 10 mM after 12 hrs
Assay type: physicochemical
Conditions: not given
Procedure, shortened: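 Solubility measured in Japanese Pharmacopoeia Second Fluid, pH 6.8.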

Structure (SMILES) | solubility at 12 h, 10000 µM
CN1CCc2nc(C(=O)Nc3c(CNC(=O)c4ccc(Cl)s4)cccc3C(=O)O)sc2C1 | > 800 µg/mL
CN1CCc2nc(C(=O)Nc3ccc(C(=O)O)cc3CNC(=O)c3ccc(Cl)s3)sc2C1 | 13 µg/mL (≈ 26.5 µM)
CN1CCc2nc(C(=O)Nc3c(CNC(=O)c4ccc(Cl)s4)cccc3C(N)=O)sc2C1 | 710 µg/mL (≈ 1450 µM)
CN1CCc2nc(C(=O)Nc3cc(C(N)=O)ccc3CNC(=O)c3ccc(Cl)s3)sc2C1 | < 2.4 µg/mL
CNC(=O)c1cccc(CNC(=O)c2ccc(Cl)s2)c1NC(=O)c1nc2c(s1)CN(C)CC2 | 130 µg/mL (≈ 258 µM)
CNC(=O)c1ccc(CNC(=O)c2ccc(Cl)s2)c(NC(=O)c2nc3c(s2)CN(C)CC3)c1 | 2.7 µg/mL (≈ 5.36 µM)
CN1CCc2nc(C(=O)Nc3c(CNC(=O)c4ccc(Cl)s4)cccc3C(=O)N(C)C)sc2C1 | 980 µg/mL (≈ 1890 µM)
CN1CCc2nc(C(=O)Nc3cc(C(=O)N(C)C)ccc3CNC(=O)c3ccc(Cl)s3)sc2C1 | 830 µg/mL (≈ 1600 µM)
COC(=O)c1ccc(CNC(=O)c2ccc(Cl)s2)c(NC(=O)c2nc3c(s2)CN(C)CC3)c1 | 52 µg/mL (≈ 103 µM)
CN1CCc2nc(C(=O)Nc3cc(C(=O)NS(C)(=O)=O)ccc3CNC(=O)c3ccc(Cl)s3)sc2C1 | 1000 µg/mL (≈ 1760 µM)
CN1CCc2nc(C(=O)Nc3cc(-c4nnn[nH]4)ccc3CNC(=O)c3ccc(Cl)s3)sc2C1 | 470 µg/mL (≈ 913 µM)
CC(C)N1CCc2nc(C(=O)Nc3c(CNC(=O)c4ccc(Cl)s4)cccc3C(=O)O)sc2C1 | 1000 µg/mL (≈ 1930 µM)
O=C(NCc1cccc(C(=O)O)c1NC(=O)c1nc2c(s1)COCC2)c1ccc(Cl)s1 | 930 µg/mL (≈ 1950 µM)
O=C(O)c1ccc(CNC(=O)c2ccc(Cl)s2)c(NC(=O)c2nc3c(s2)COCC3)c1 | 950 µg/mL (≈ 1990 µM)
CCN1CCc2nc(C(=O)Nc3cc(C(=O)O)ccc3CNC(=O)c3ccc(Cl)s3)sc2C1 | 1000 µg/mL (≈ 1980 µM)

The remaining lines, values ahead:

solubility at 12 h, 10000 µM | Structure (SMILES)
520 µg/mL (≈ 910 µM) | CC(C)N1CCc2nc(C(=O)Nc3cc(C(=O)O)ccc3CCC(=O)Nc3ccc(Br)cc3)sc2C1
> 850 µg/mL | CN1CCc2nc(C(=O)Nc3cc(C(=O)O)ccc3CNC(=O)c3ccc(Cl)s3)sc2C1
41 µg/mL (≈ 79 µM) | CC(C)N1CCc2nc(C(=O)Nc3cc(C(=O)O)ccc3CNC(=O)c3ccc(Cl)s3)sc2C1
1000 µg/mL (≈ 1820 µM) | COCC(C)N1CCc2nc(C(=O)Nc3cc(C(=O)O)ccc3CNC(=O)c3ccc(Cl)s3)sc2C1 (configuration not stated)
580 µg/mL (≈ 1080 µM) | CC(CF)N1CCc2nc(C(=O)Nc3cc(C(=O)O)ccc3CNC(=O)c3ccc(Cl)s3)sc2C1 (configuration not stated)
870 µg/mL (≈ 1570 µM) | O=C(O)c1ccc(CNC(=O)c2ccc(Cl)s2)c(NC(=O)c2nc3c(s2)CN(C(CF)CF)CC3)c1

Test: Metabolic stability in human liver microsomes at 1 uM after 20 to 30 mins by LC/MS/MS analysis in presence of NADPH
Assay type: ADME, Microsome
Conditions: read-out: Stability
Procedure, shortened: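 Metabolic stability read as percent remaining after incubation with human liver microsomes in vitro.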

Structure (SMILES) | remaining at 1 µM
CN1CCc2nc(C(=O)Nc3ccc(C(=O)O)cc3CNC(=O)c3ccc(Cl)s3)sc2C1 | 95%
CN1CCc2nc(C(=O)Nc3c(CNC(=O)c4ccc(Cl)s4)cccc3C(N)=O)sc2C1 | 94%
CN1CCc2nc(C(=O)Nc3cc(C(N)=O)ccc3CNC(=O)c3ccc(Cl)s3)sc2C1 | 77%
CNC(=O)c1cccc(CNC(=O)c2ccc(Cl)s2)c1NC(=O)c1nc2c(s1)CN(C)CC2 | 80%
CNC(=O)c1ccc(CNC(=O)c2ccc(Cl)s2)c(NC(=O)c2nc3c(s2)CN(C)CC3)c1 | 85%
CN1CCc2nc(C(=O)Nc3c(CNC(=O)c4ccc(Cl)s4)cccc3C(=O)N(C)C)sc2C1 | 81%
CN1CCc2nc(C(=O)Nc3cc(C(=O)N(C)C)ccc3CNC(=O)c3ccc(Cl)s3)sc2C1 | 67%
COC(=O)c1ccc(CNC(=O)c2ccc(Cl)s2)c(NC(=O)c2nc3c(s2)CN(C)CC3)c1 | 42%
CC(C)N1CCc2nc(C(=O)Nc3c(CNC(=O)c4ccc(Cl)s4)cccc3C(=O)O)sc2C1 | 96%
O=C(NCc1cccc(C(=O)O)c1NC(=O)c1nc2c(s1)COCC2)c1ccc(Cl)s1 | 57%
O=C(O)c1ccc(CNC(=O)c2ccc(Cl)s2)c(NC(=O)c2nc3c(s2)COCC3)c1 | 82%
CCN1CCc2nc(C(=O)Nc3cc(C(=O)O)ccc3CNC(=O)c3ccc(Cl)s3)sc2C1 | 97%

The remaining lines, values ahead:

remaining at 1 µM | Structure (SMILES)
88% | CC(C)N1CCc2nc(C(=O)Nc3cc(C(=O)O)ccc3CCC(=O)Nc3ccc(Br)cc3)sc2C1
71% | CN1CCc2nc(C(=O)Nc3cc(C(=O)O)ccc3CNC(=O)c3ccc(Cl)s3)sc2C1
96% | CC(C)N1CCc2nc(C(=O)Nc3cc(C(=O)O)ccc3CNC(=O)c3ccc(Cl)s3)sc2C1
100% | COCC(C)N1CCc2nc(C(=O)Nc3cc(C(=O)O)ccc3CNC(=O)c3ccc(Cl)s3)sc2C1 (configuration not stated)
94% | CC(CF)N1CCc2nc(C(=O)Nc3cc(C(=O)O)ccc3CNC(=O)c3ccc(Cl)s3)sc2C1 (configuration not stated)
100% | O=C(O)c1ccc(CNC(=O)c2ccc(Cl)s2)c(NC(=O)c2nc3c(s2)CN(C(CF)CF)CC3)c1

Test: 1-Octanol-phosphate buffered saline distribution coefficient, log D of the compound at pH 7.4 after 30 mins by shake flask method
Assay type: physicochemical
Conditions: not given
Procedure, shortened: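 Log D measured as the partition between 1-octanol and phosphate buffered saline, pH 7.4.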

Structure (SMILES) | logD at 0.5 h
CN1CCc2nc(C(=O)Nc3c(CNC(=O)c4ccc(Cl)s4)cccc3C(=O)O)sc2C1 | -0.38
CC(C)N1CCc2nc(C(=O)Nc3c(CNC(=O)c4ccc(Cl)s4)cccc3C(=O)O)sc2C1 | 0.28
O=C(NCc1cccc(C(=O)O)c1NC(=O)c1nc2c(s1)COCC2)c1ccc(Cl)s1 | -0.12
O=C(O)c1ccc(CNC(=O)c2ccc(Cl)s2)c(NC(=O)c2nc3c(s2)COCC3)c1 | 0.02
CCN1CCc2nc(C(=O)Nc3cc(C(=O)O)ccc3CNC(=O)c3ccc(Cl)s3)sc2C1 | 0.14

Second part, the compound after the results:

logD at 0.5 h | Structure (SMILES)
1.08 | CC(C)N1CCc2nc(C(=O)Nc3cc(C(=O)O)ccc3CCC(=O)Nc3ccc(Br)cc3)sc2C1
-0.29 | CN1CCc2nc(C(=O)Nc3cc(C(=O)O)ccc3CNC(=O)c3ccc(Cl)s3)sc2C1
0.57 | CC(C)N1CCc2nc(C(=O)Nc3cc(C(=O)O)ccc3CNC(=O)c3ccc(Cl)s3)sc2C1
0.41 | COCC(C)N1CCc2nc(C(=O)Nc3cc(C(=O)O)ccc3CNC(=O)c3ccc(Cl)s3)sc2C1 (configuration not stated)
0.45 | CC(CF)N1CCc2nc(C(=O)Nc3cc(C(=O)O)ccc3CNC(=O)c3ccc(Cl)s3)sc2C1 (configuration not stated)
0.44 | O=C(O)c1ccc(CNC(=O)c2ccc(Cl)s2)c(NC(=O)c2nc3c(s2)CN(C(CF)CF)CC3)c1

Test: Bioavailability in monkey at 1 mg/kg, iv after 24 hrs by LC-MS/MS analysis
Assay type: ADME, organism-based, Macaca mulatta
Conditions: rhesus monkey, in vivo

bioavailability | Structure (SMILES)
51% | CC(C)N1CCc2nc(C(=O)Nc3cc(C(=O)O)ccc3CNC(=O)c3ccc(Cl)s3)sc2C1
